# From ChEMBL document CHEMBL1157379, “Transcriptional response of Candida parapsilosis following exposure to farnesol” (2007)
# Calls of active or inactive are those of the source. No cut-off for these calls is given here.
# Experiments:
# Candida parapsilosis [1] = test: Increase in ACC1 gene expression in Candida parapsilosis CLIB214 at 50 uM after 2 hrs by microarray based transcriptional profiling relative to control; assay type: functional
# Method in brief: (§1)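 Strain CLIB214 grown overnight in YPD at 30°C, diluted to A600 0.2 in fresh YPD at 30°C. After 4 h (A600 0.8), farnesol (40 mM methanol stock) added to 50 μM final, or an equal methanol volume as control; cells harvested 2 h later. RNA was accepted only with a 28S/18S ratio of 1.6–2.2. Cy3/Cy5-dCTP-labelled cDNA was made from 25 μg total RNA. Hybridisation was to duplicate-spotted 68-mer oligo arrays (3,849 genes) at 42°C for about 16 h. Six individual comparisons.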
# Candida parapsilosis [2] = test: Decrease in AMO2 gene expression in Candida parapsilosis CLIB214 at 50 uM after 2 hrs by microarray based transcriptional profiling relative to control; assay type: functional
# Method in brief: (§2)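 Cells in YPD at 30°C treated with 50 μM farnesol at 4 h, with a methanol control. RNA harvested 2 h later and kept only if 28S/18S ratio was 1.6–2.2 with no degradation. 25 μg total RNA oligo-dT primed and labeled with Cy3/Cy5-dCTP. Labeled cDNA hybridized about 16 h at 42°C to duplicate-spotted 68-mer oligo arrays. Six individual comparisons analyzed statistically.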
# Candida parapsilosis [3] = test: Effect on membrane lipid localization in ERG9 gene expression in Candida parapsilosis CLIB214 assessed as uniform staining at 50 uM after 1 hr by filipin staining; assay type: functional
# Method in brief: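 Cultures grown overnight in YPD at 30°C, diluted to A600 0.2, and given farnesol to 50 μM final (methanol for controls) after 4 h of growth. Cells collected 1 h later, PBS-washed, and stained 10 min at room temperature with 100 μg ml−1 filipin in water. Scored by fluorescence microscopy (excitation 360–370 nm, emission 420–460 nm) as bud-tip versus uniform sterol staining.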
# Candida parapsilosis [4] = test: Effect on GDH2 gene expression in Candida parapsilosis CLIB214 by microarray based transcriptional profiling; assay type: functional, organism-based; method in brief: as §1
# Candida parapsilosis [5] = test: Increase in ELF1 gene expression in Candida parapsilosis CLIB214 at 50 uM after 2 hrs by microarray based transcriptional profiling relative to control; assay type: functional
# Method in brief: (§3)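 Strain grown overnight in YPD at 30°C, diluted to A600 0.2 in YPD at 30°C; farnesol (40 mM methanol stock) added at 4 h (A600 0.8), final 50 μM; methanol-only control. Cells collected 2 h later for RNA. Labelled cDNA from 25 μg total RNA (Cy3/Cy5-dCTP) hybridized to 68-mer oligo arrays at 42°C ~16 h; six individual comparisons analysed statistically.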
# Candida parapsilosis [6] = test: Decrease in CGD gene ortholog accession number orf19.5212 expression in Candida parapsilosis CLIB214 at 50 uM after 2 hrs by microarray based transcriptional profiling relative to control; assay type: functional; method in brief: as §2
# Candida parapsilosis [7] = test: Decrease in SOL1 gene expression in Candida parapsilosis CLIB214 at 50 uM after 2 hrs by microarray based transcriptional profiling relative to control; assay type: functional; method in brief: as §1
# Candida parapsilosis [8] = test: Reduction in ERG9 gene expression in Candida parapsilosis CLIB214 by RT-PCR; assay type: functional, organism-based
# Method in brief: (§4)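 Cultures in YPD at 30°C, diluted to A600 0.2; 50 μM farnesol (final) or methanol added at 4 h, RNA harvested 2 h later. RT-PCR: 95°C hot start 1 min 30 s, then 26 cycles (95°C 40 s, 55°C 2 min, 72°C 3 min), final 72°C 5 min; each gene signal normalized to ACT1.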
# Candida parapsilosis [9] = test: Increase in GenBank accession number NP_983467.1 expression in Candida parapsilosis CLIB214 at 50 uM after 2 hrs by microarray based transcriptional profiling relative to control; assay type: functional; method in brief: as §3
# Candida parapsilosis [10] = test: Antifungal activity against Candida parapsilosis CLIB214 assessed as growth inhibition at 50 uM added after 8 hrs of bacterial growth measured after 4 hrs; assay type: functional; conditions: Lodderomyces parapsilosis
# Method in brief: (§5)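 Overnight YPD culture at 30°C diluted to A600 0.2 in YPD. Farnesol added to 50 μM final at 2, 4, 6 or 8 h of growth (A600 about 0.8 at 4 h, 2.3 at 6 h, 6 at 8 h). Growth compared with methanol controls by A600 or cell counts.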
# Candida parapsilosis [11] = test: Increase in CGD gene ortholog accession number orf19.6018 expression in Candida parapsilosis CLIB214 at 50 uM after 2 hrs by microarray based transcriptional profiling relative to control; assay type: functional; method in brief: as §1
# Candida parapsilosis [12] = test: Increase in CGD gene ortholog accession number orf19.7353 expression in Candida parapsilosis CLIB214 at 50 uM after 2 hrs by microarray based transcriptional profiling relative to control; assay type: functional; method in brief: as §1
# Candida parapsilosis [13] = test: Decrease in CGD gene ortholog accession number orf19.2097 expression in Candida parapsilosis CLIB214 at 50 uM after 2 hrs by microarray based transcriptional profiling relative to control; assay type: functional; method in brief: as §2
# Candida parapsilosis [14] = test: Increase in CGD gene ortholog accession number orf19.1026 expression in Candida parapsilosis CLIB214 at 50 uM after 2 hrs by microarray based transcriptional profiling relative to control; assay type: functional; method in brief: as §1
# Candida parapsilosis [15] = test: Increase in ARP3 gene expression in Candida parapsilosis CLIB214 at 50 uM after 2 hrs by microarray based transcriptional profiling relative to control; assay type: functional; method in brief: as §1
# Candida parapsilosis [16] = test: Decrease in CGD gene ortholog accession number orf19.3051 expression in Candida parapsilosis CLIB214 at 50 uM after 2 hrs by microarray based transcriptional profiling relative to control; assay type: functional; method in brief: as §2
# Candida parapsilosis [17] = test: Decrease in CGD gene ortholog accession number orf19.6281 expression in Candida parapsilosis CLIB214 at 50 uM after 2 hrs by microarray based transcriptional profiling relative to control; assay type: functional; method in brief: as §2
# Candida parapsilosis [18] = test: Increase in CGD gene ortholog accession number orf19.6080 expression in Candida parapsilosis CLIB214 at 50 uM after 2 hrs by microarray based transcriptional profiling relative to control; assay type: functional; method in brief: as §1
# Candida parapsilosis [19] = test: Decrease in CGD gene ortholog accession number orf19.2517 expression in Candida parapsilosis CLIB214 at 50 uM after 2 hrs by microarray based transcriptional profiling relative to control; assay type: functional; method in brief: as §2
# Candida parapsilosis [20] = test: Decrease in CGD gene ortholog accession number orf19.4210 expression in Candida parapsilosis CLIB214 at 50 uM after 2 hrs by microarray based transcriptional profiling relative to control; assay type: functional; method in brief: as §2
# Candida parapsilosis [21] = test: Antifungal activity against Candida parapsilosis CLIB214 assessed as growth inhibition at 50 uM added after 8 hrs of bacterial growth measured after 2 hrs; assay type: functional; conditions: Lodderomyces parapsilosis; method in brief: as §5
# Candida parapsilosis [22] = test: Cell cycle arrest in Candida parapsilosis CLIB214 assessed as accumulation at G2/M phase at 50 uM added 4 hrs after […] growth; assay type: functional, organism-based
# Method in brief: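 YPD culture diluted to A600 0.2 at 30°C. Farnesol added to 50 μM after 4 h. Budding cells scored by microscopy: unbudded as G1, small budded as S, large budded as G2/M. Compared with methanol controls.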
# Candida parapsilosis [23] = test: Increase in STP2 gene expression in Candida parapsilosis CLIB214 at 50 uM after 2 hrs by microarray based transcriptional profiling relative to control; assay type: functional; method in brief: as §3
# Candida parapsilosis [24] = test: Reduction in ERG1 gene expression in Candida parapsilosis CLIB214 by RT-PCR; assay type: functional, organism-based; method in brief: as §4
# Candida parapsilosis [25] = test: Decrease in ERG1 gene expression in Candida parapsilosis CLIB214 at 50 uM after 2 hrs by microarray based transcriptional profiling relative to control; assay type: functional; method in brief: as §1
smiles,measurement,setting,value
CC(C)=CCC/C(C)=C/CC/C(C)=C/CO [FARNESOL],fold change (FC),Candida parapsilosis [1],1.59
same,fold change (FC),Candida parapsilosis [2],1.56
same,Activity,Candida parapsilosis [3],82%
same,Activity,Candida parapsilosis [4],inactive
same,fold change (FC),Candida parapsilosis [5],2.16
same,fold change (FC),Candida parapsilosis [6],2.33
same,fold change (FC),Candida parapsilosis [7],1.54
same,Activity,Candida parapsilosis [8],Active
same,fold change (FC),Candida parapsilosis [9],3.16
same,inhibition at 50 µM,Candida parapsilosis [10],16%
same,fold change (FC),Candida parapsilosis [11],2.07
same,fold change (FC),Candida parapsilosis [12],2.14
same,fold change (FC),Candida parapsilosis [13],1.53
same,fold change (FC),Candida parapsilosis [14],1.55
same,fold change (FC),Candida parapsilosis [15],1.67
same,fold change (FC),Candida parapsilosis [16],1.67
same,fold change (FC),Candida parapsilosis [17],1.72
same,fold change (FC),Candida parapsilosis [18],1.52
same,fold change (FC),Candida parapsilosis [19],1.69
same,fold change (FC),Candida parapsilosis [20],1.79
same,inhibition at 50 µM,Candida parapsilosis [21],9.5%
same,Activity,Candida parapsilosis [22],Active
same,fold change (FC),Candida parapsilosis [23],1.63
same,Activity,Candida parapsilosis [24],Active
same,fold change (FC),Candida parapsilosis [25],2.24
